Results on 14 compounds are retold here after PubChem BioAssay.

Calls of active or inactive are those of the source.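 Rule for the calls, unless noted: active = inhibition above 20% together with a positive visual image hit; inconclusive = visual image hit but inhibition not above 20%; inactive = no visual image hit.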

Assay [1] can be described thus: inhibitors of TNFa-induced NFkB p65 translocation, primary screen, imaging, HUVEC, MLSMR starter and 10KST1 sets (AID 438).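 For inhibition: signal is the nuclear over cytoplasmic p65 intensity ratio per well.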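 Note: compound added about 3h40 before a 20 min TNFalpha stimulation.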 The conditions noted are these: HUVEC TNFa-induced p65 nuclear translocation; cell count: measured here: nuclei count (cytotoxicity indicator), at 2.08 µM; inhibition: at 2 µM, stronger effect = higher value, 0% TNFa-plus-vehicle, 100% no-TNFa wells.
A short description of assay [2]: reduction of polyQ htt aggregates in cells – imaging, exon1htt(103Q)mCFP cells, high-content imaging, primary screen (AID 483;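 active = visual image review flags a hit and inhibition of aggregation exceeds 20%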;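 note: compound exposure lasted 3 days before fixation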;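 for nuclei count: percent of the per-plate median nuclei count of sample wells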). The conditions noted are these: exon1htt(103Q)mCFP cell line, aggregate imaging, at 2 µM; inhibition of aggregation: stronger effect = higher value; nuclei count: measured here: cell count, toxicity.
Assay [3] is described as follows: endothelial E-selectin expression blockers – imaging, HUVEC, immunofluorescence, MLSMR starter and 10KST1 sets, primary screen (AID 487;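 active = visually confirmed hit in the image check and inhibition above 20%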;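 for inhibition: signal is fraction of cell area covered by stained E-selectin grains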;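 for nuclei count: 100% = median nuclei count of all wells on the same plate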). The following applies: HUVEC TNFalpha-induced E-selectin immunofluorescence imaging, at 2 µM; inhibition: stronger effect = higher value; nuclei count: measured here: cell number, toxicity.
The target in assay [4] is Voltage-gated potassium channel subunit beta-2 (Rattus norvegicus) (UniProt P62483). Nature of the assay: inhibitors of rat Kvbeta2 reductase activity – biochemical, NADPH fluorescence, primary screen (AID 622;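 active = fluorescence slope higher than the sample average by over 3 SD, cut at about -0.22 in these data, passing the limit was not always enough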;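 note: slope of raw intensity against log time taken from 70 to 1610 s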). The following applies: recombinant KvBeta, 4-cyanobenzaldehyde reduction, at 10 µM, stronger effect = higher value.
Chain of Voltage-gated potassium channel subunit beta-2 (Rattus norvegicus) (P62483 whole entry, looked up): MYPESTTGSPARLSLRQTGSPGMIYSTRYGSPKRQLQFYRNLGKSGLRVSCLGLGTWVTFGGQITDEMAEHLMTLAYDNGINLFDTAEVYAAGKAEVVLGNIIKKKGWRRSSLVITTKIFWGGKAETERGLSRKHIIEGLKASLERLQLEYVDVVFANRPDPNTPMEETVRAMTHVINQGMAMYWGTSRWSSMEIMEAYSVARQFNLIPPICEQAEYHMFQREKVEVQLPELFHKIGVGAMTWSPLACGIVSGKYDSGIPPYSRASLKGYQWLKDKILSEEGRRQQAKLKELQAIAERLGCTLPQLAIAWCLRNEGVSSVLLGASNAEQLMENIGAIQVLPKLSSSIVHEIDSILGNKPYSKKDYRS
Assay [5] has the same target. Put plainly: enhancers of rat Kvbeta2 NADPH turnover – biochemical, NADPH fluorescence, primary screen (AID 623;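 active = NADPH fluorescence slope more negative than the mean of all samples by about 3 SD, 99.7% confidence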;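 note: fluorescence intensity change per second fitted from 20 to 320 s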). The following applies: Recombinant KvBeta, NADPH fluorescence decrease slope, 10 min; at 10 µM; stronger effect = lower value.
For assay [6], the target named is Muscarinic acetylcholine receptor M4 (Homo sapiens) (UniProt P08173). Put plainly: M4-linked GIRK flux change, two-sided – cell-based, HEK293 M4/GIRK, thallium flux, BTC-AM, M4 allosteric agonist project, primary screen (AID 625;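 active = fluorescence slope after compound addition differing from the mean of all tested samples at 99.7% confidence, mostly higher but some lower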;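 note: thallium influx through GIRK channels coupled to M4 in HEK293 cells with BTC-AM dye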). The conditions noted are these: at 10 µM, actives lie on both sides. An outline of the steps: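 System: HEK293 cells with M4 receptor and GIRK channels | Incubation: Cells overnight at 37 °C, BTC-AM loading 1 h, reads 2 min total | Technique: Kinetic BTC-AM fluorescence sampled at 1 Hz, 10 s pre-addition baseline | Measure: Post-addition slope, 15–24 s, of baseline-normalized fluorescence | Control set: Carbachol positive, DMSO negative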
Chain of Muscarinic acetylcholine receptor M4 (Homo sapiens) (P08173 whole entry, looked up): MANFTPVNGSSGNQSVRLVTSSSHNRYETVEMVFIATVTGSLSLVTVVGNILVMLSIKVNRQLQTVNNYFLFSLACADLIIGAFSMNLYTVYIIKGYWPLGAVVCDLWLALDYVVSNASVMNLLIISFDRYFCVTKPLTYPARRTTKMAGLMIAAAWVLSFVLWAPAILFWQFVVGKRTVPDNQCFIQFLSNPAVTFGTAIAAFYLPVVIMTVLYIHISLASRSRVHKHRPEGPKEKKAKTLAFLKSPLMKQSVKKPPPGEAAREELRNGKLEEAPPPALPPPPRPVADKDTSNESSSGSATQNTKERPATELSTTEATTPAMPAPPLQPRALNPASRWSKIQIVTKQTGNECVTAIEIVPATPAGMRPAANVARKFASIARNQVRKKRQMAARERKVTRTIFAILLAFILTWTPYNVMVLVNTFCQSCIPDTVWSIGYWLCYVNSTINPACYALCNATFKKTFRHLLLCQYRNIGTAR

Assay [7] is described as follows: blockers of RIG-like receptor reporter activation – cell-based, Sendai virus stimulus, luciferase, 10K MLSCN set, TLR/RLR signaling modifier project, primary screen (AID 602276;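 active = inhibition at or above 50% at 10 µM; inactive = inhibition below 50%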;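 note: firefly luciferase from ISG56 promoter only with Renilla not read in this screen; 0% = Sendai virus plus DMSO and 100% = medium plus DMSO without virus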). The conditions noted are these: HEK293 RL24 IRF3 luciferase reporter, at 10 µM, stronger effect = higher value.
Assay [8] in a line: TLR3 IRF3 reporter activation blockers – cell-based, poly I:C stimulus, luciferase, 10K MLSCN set, primary screen (AID 602277;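 active = inhibition of the reporter signal at or above 50%; inactive = inhibition below 50%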). The following applies: HEK293-TLR3 RL24 IRF3 luciferase reporter, at 10 µM, stronger effect = higher value.

Regarding `COc1ccc(OC(C)C(=O)N2CC(C)OC(C)C2)cc1` (centres undefined), in assay [1], the cell count is 436. Also, the inhibition in assay [1] is 12.2% (inactive); in assay [3], -7.5% (inactive); in assay [7] it was 14.1% (inactive); in assay [8] it was 30.8% (inactive). For the same compound, the inhibition of aggregation in assay [2] is -4.6% (inactive). Moreover, the nuclei count in assay [2] is 97.2%; in assay [3], 120%. Moreover, the fluorescence slope was -0.566 (inactive) in assay [4] and 0.00556 (inactive) in assay [6]. Moreover, the NADPH fluorescence slope in assay [5] was 1.5e-06 (inactive).
Turning to `CC(C)(C)NC(=O)Cn1nnc(-c2cccs2)n1`, in assay [1], the cell count was 238. The inhibition was 6.4% (inactive) in assay [1], -3.4% (inactive) in assay [3], 1.59% (inactive) in assay [7] and -13% (inactive) in assay [8]. Besides, the inhibition of aggregation in assay [2] was 23.3% (inactive). The values for the nuclei count in assay [2] and in assay [3] were 99% and 85.2%, respectively. Further, the figures for the fluorescence slope in assay [4] and in assay [6] were -0.508 (inactive) and 0.00413 (inactive), respectively. In assay [5], the NADPH fluorescence slope was -1.3e-05 (inactive).
Consider `CCOC(=O)CNC(=O)Cn1cnc2c(nnn2-c2cccc(Cl)c2)c1=O`, for which the cell count in assay [1] amounted to 629. The inhibition in assay [1] is -10% (inactive); in assay [3], -41.7% (inactive); in assay [7], -3.21% (inactive); in assay [8] it was 5.01% (inactive). Besides, the inhibition of aggregation in assay [2] was -8.9% (inactive). Besides, the nuclei count in assay [2] stood at 140%; in assay [3] it was 110%. Moreover, the fluorescence slope is -0.477 (inactive) in assay [4] and 0.00553 (inactive) in assay [6]. Moreover, the NADPH fluorescence slope in assay [5] is 4.8e-05 (inactive).
`Cc1ccc(C)c(S(=O)(=O)NCc2ccc(C(=O)N3CCN(C)CC3)cc2)c1`: the cell count in assay [1] turned out to be 328. Besides, the inhibition in assay [1] was 1.1% (inactive); in assay [3] it was -101% (inactive); in assay [7], 3.27% (inactive); in assay [8], 19.6% (inactive). The inhibition of aggregation in assay [2] was 27.1% (inactive). Besides, the nuclei count was 105% in assay [2] and 106% in assay [3]. In addition, the results for the fluorescence slope in assay [4] and in assay [6] were -0.332 (inactive) and 0.00527 (inactive), respectively. Besides, the NADPH fluorescence slope in assay [5] was -4.8e-05 (inactive).
Turning to `O=C(c1ccc2c(c1)OCO2)N1CCNc2ccccc2C1`, the cell count in assay [1] was determined as 518. The inhibition in assay [1] is -0.5% (inactive); in assay [3], -14.3% (inactive); in assay [7], 8.51% (inactive); in assay [8], 2.68% (inactive). Besides, in assay [2], the inhibition of aggregation is 21.2% (inactive). Further, the nuclei count in assay [2] came out at 91%; in assay [3], 85.2%. Also, the values for the fluorescence slope in assay [4] and in assay [6] were -0.559 (inactive) and 0.00561 (inactive), respectively. In addition, the NADPH fluorescence slope in assay [5] is -3.1e-05 (inactive).
As to `CC(c1ccccc1)N1C(=O)c2ccc(C(=O)NCc3ccco3)cc2C1=O` (centres undefined), the cell count in assay [1] was found to be 710. In addition, the inhibition was 6.3% (inactive) in assay [1], 23.2% (inactive) in assay [3], -11.4% (inactive) in assay [7] and 51.6% (active) in assay [8]. For the same compound, the inhibition of aggregation in assay [2] is -0.8% (inactive). For the same compound, the nuclei count in assay [2] is 107%; in assay [3], 93.8%. The figures for the fluorescence slope in assay [4] and in assay [6] were -0.46 (inactive) and 0.00569 (inactive), respectively. Further, the NADPH fluorescence slope in assay [5] is -2.6e-05 (inactive).
On to `CCOC(=O)CSC1=Nc2ccccc2C2=NC(CC(=O)NCc3cccs3)C(=O)N12` (centres undefined), for which, in assay [1], the cell count was 224. The inhibition was 7.2% (inactive) in assay [1], 26% (inactive) in assay [3], 0.227% (inactive) in assay [7] and 9.15% (inactive) in assay [8]. Besides, the inhibition of aggregation in assay [2] is 13.9% (inactive). Besides, the figures for the nuclei count in assay [2] and in assay [3] were 81.6% and 78.1%, respectively. Moreover, the fluorescence slope in assay [4] is -0.572 (inactive); in assay [6], 0.00528 (inactive). In assay [5], the NADPH fluorescence slope is -5.5e-05 (inactive).
On to `O=C(NCc1ccco1)Nc1ccc2nsnc2c1`, for which the cell count in assay [1] is 683. In addition, the inhibition is -6.1% (inactive) in assay [1], -138% (inactive) in assay [3], -31.4% (inactive) in assay [7] and -83.7% (inactive) in assay [8]. In addition, the inhibition of aggregation in assay [2] was -22.1% (inactive). For the same compound, the nuclei count in assay [2] turned out to be 113%; in assay [3], 119%. The fluorescence slope is -0.445 (inactive) in assay [4] and 0.00612 (inactive) in assay [6]. For the same compound, the NADPH fluorescence slope in assay [5] is -2.6e-05 (inactive).
With `Cc1nc(NC2=NCN(CCCN3CCOCC3)CN2)nc2c(C)cccc12`, the cell count in assay [1] is 552. Besides, the inhibition in assay [1] is 12.1% (inactive); in assay [3] it was 35.4% (inactive); in assay [7], 26.7% (inactive); in assay [8] it was 31.4% (inactive). Further, in assay [2], the inhibition of aggregation is 0.1% (inactive). For the same compound, the nuclei count came out at 73.7% in assay [2] and 97.1% in assay [3]. Besides, the figures for the fluorescence slope in assay [4] and in assay [6] were -0.571 (inactive) and 0.00567 (inactive), respectively. For the same compound, the NADPH fluorescence slope in assay [5] was -6.5e-05 (inactive).
`CCn1c(COc2cccc3ccccc23)nnc1SCC(N)=O`: the cell count in assay [1] came to 436. For the same compound, the inhibition in assay [1] was 9.4% (inactive); in assay [3] it was -0.1% (inactive); in assay [7] it was 12.9% (inactive); in assay [8] it was 19.7% (inactive). Further, the inhibition of aggregation in assay [2] was -3.1% (inactive). Also, the results for the nuclei count in assay [2] and in assay [3] were 99.6% and 124%, respectively. Moreover, the fluorescence slope in assay [4] is -0.524 (inactive); in assay [6], 0.00477 (inactive). Besides, in assay [5], the NADPH fluorescence slope is -6.7e-05 (inactive).
On to `Cc1nc(C)c(C(=O)Nc2ccc(C)c(F)c2)o1`, for which the cell count in assay [1] stood at 600. The inhibition was -4.5% (inactive) in assay [1], -2.7% (inactive) in assay [3], 4.25% (inactive) in assay [7] and -10.3% (inactive) in assay [8]. For the same compound, the inhibition of aggregation in assay [2] was 19.4% (inactive). The nuclei count in assay [2] came out at 97.5%; in assay [3] it was 120%. Moreover, the values for the fluorescence slope in assay [4] and in assay [6] were -0.335 (inactive) and 0.00567 (inactive), respectively. For the same compound, the NADPH fluorescence slope in assay [5] was -5.2e-05 (inactive).
Consider `CCN(CC(=O)NC(=O)NCc1ccco1)Cc1nc2ccccc2c(=O)[nH]1`, for which, in assay [1], the cell count came out at 407. Further, the inhibition in assay [1] is -20.9% (inactive); in assay [3] it was 63.7% (active); in assay [7], 15.7% (inactive); in assay [8], 15% (inactive). For the same compound, the inhibition of aggregation in assay [2] was -36.6% (inactive). In addition, the nuclei count in assay [2] is 97.9%; in assay [3], 68.4%. The fluorescence slope in assay [4] is -0.561 (inactive); in assay [6], 0.0066 (inactive). Besides, the NADPH fluorescence slope in assay [5] is -5.5e-05 (inactive).
Take `Cc1c(C(=O)O)oc2ccc(S(=O)(=O)NCCC3=CCCCC3)cc12`: the cell count in assay [1] is 652. Also, the inhibition in assay [1] was 9.2% (inactive); in assay [3], -36.3% (inactive); in assay [7], 3.33% (inactive); in assay [8], 15.9% (inactive). In assay [2], the inhibition of aggregation is 5% (inactive). The nuclei count in assay [2] worked out at 88%; in assay [3] it was 114%. The fluorescence slope in assay [4] is -0.454 (inactive); in assay [6] it was 0.0068 (inactive). For the same compound, the NADPH fluorescence slope in assay [5] is 4.4e-05 (inactive).
Take `CCOC(=O)N1CCN(c2cc3[nH]c(=S)[nH]c3cc2F)CC1`: the cell count in assay [1] was 792. The inhibition in assay [1] was 0% (inactive); in assay [3] it was -135% (inactive); in assay [7] it was 17.8% (inactive); in assay [8], 20.8% (inactive). Moreover, the inhibition of aggregation in assay [2] was -5.7% (inactive). Moreover, the values for the nuclei count in assay [2] and in assay [3] were 104% and 136%, respectively. Also, the fluorescence slope in assay [4] was -0.525 (inactive); in assay [6], 0.00501 (inactive). Besides, in assay [5], the NADPH fluorescence slope is -2.4e-05 (inactive).
